# Results from different studies.
# Protocols differ between the studies behind these lines.
# PIK3CG: Phosphatidylinositol 4,5-bisphosphate 3-kinase catalytic subunit gamma isoform (PIK3CG, Homo sapiens, UniProt P48736)
# SCTR: Secretin receptor (SCTR, Homo sapiens, UniProt P47872)
# DHODH: Dihydroorotate dehydrogenase (quinone), mitochondrial (DHODH, Homo sapiens, UniProt Q02127)
# PTGS2: Prostaglandin G/H synthase 2 (PTGS2, Homo sapiens, UniProt P35354)
SMILES,target,test,quantity,value
CNC[C@H](O)c1cccc(O)c1,"Alpha-1D adrenergic receptor (ADRA1D, Homo sapiens, UniProt P25100)","calcium signal, agonist",EC50,17.4 nM
Cc1nc(Nc2ccc3c(c2)C(C)(C)C(=O)N3)c2ccccc2n1,PIK3CG,"enzyme activity, inhibitor, ADP detection",IC50,134 nM
NC(=O)c1cccc(C#CCN(CC[C@H](N)C(=O)O)C[C@H]2O[C@@H](n3cnc4c(N)ncnc43)[C@H](O)[C@@H]2O)c1,"Serine hydroxymethyltransferase, mitochondrial (SHMT2, Homo sapiens, UniProt P34897)","binding, MST",Kd,66000 nM
Cc1nc(Nc2ccc3c(c2)C(C)(C)C(=O)N3C)c2ccccc2n1,PIK3CG,"enzyme activity, inhibitor, ADP detection",IC50,389 nM
CC1=NN(/C(=N\c2cccnc2)Nc2nnc(C)s2)C(c2ccc(C)cc2)S1 (centres unmarked),SCTR,"cAMP, agonist, TR-FRET",EC50,> 50000 nM
Cn1nc2c(=O)n(C3CC3)nc(C3CC3)c2c1Cc1ccc(C(F)(F)F)c(F)c1,DHODH,"enzyme activity, inhibitor",IC50,2300 nM
Cc1nc(Nc2ccc3c(c2)/C(=C/c2ccccc2)C(=O)N3C)c2ccccc2n1,PIK3CG,"enzyme activity, inhibitor, ADP detection",IC50,113 nM
CCCc1cc(C(=O)Nc2ccc(C(C)=O)cc2)c(NC(=O)c2ccccc2)s1,PTGS2,"enzyme activity, inhibitor",IC50,1230 nM
O=C(/C=C/c1ccc(O)c(O)c1)O[C@@H]1C[C@](O)(C(=O)O)C[C@@H](O)[C@H]1O,PTGS2,"enzyme activity, inhibitor, fluorescence",IC50,30000 nM
Cc1c(C(=O)OC2CC2)nn(C)c1Cc1ccc(C(F)(F)F)nc1,DHODH,"enzyme activity, inhibitor",IC50,> 100000 nM
Cc1nc(N(C)c2ccc3c(c2)/C(=C/c2ccccc2Cl)C(=O)N3C)c2ccccc2n1,PIK3CG,"enzyme activity, inhibitor, ADP detection",IC50,105 nM
CCn1ncc2c([C@](O)(c3ccc(C(F)(F)F)c(Cl)c3)C3CC3)n(C)nc2c1=O,DHODH,"enzyme activity, inhibitor",IC50,> 100000 nM
Cc1ccc(N/C(=N\c2nnc(C(C)(C)C)s2)N2N=C(C(C)(C)C)SC2c2cc(F)c(F)c(F)c2)cc1C (centres unmarked),SCTR,"cAMP, agonist, TR-FRET",EC50,> 50000 nM
CCn1cc(C)c2c(C(O)c3ccc(Cl)c(F)c3)n(C)nc2c1=O (centres unmarked),DHODH,"enzyme activity, inhibitor",IC50,> 100000 nM
COc1cc2ncnc(Nc3ccc4c(c3)/C(=C/c3ccccc3)C(=O)N4C)c2cc1OC,PIK3CG,"enzyme activity, inhibitor, ADP detection",IC50,194 nM
CCn1ccc2c(Cc3ccc(C(F)(F)F)nc3)n(C)nc2c1=O,DHODH,"enzyme activity, inhibitor, absorbance",IC50,> 100000 nM
CC1=NN(/C(=N/c2nnc(C)s2)Nc2ccc(C)c(C)c2)C(c2ccc(-c3ccccc3)cc2)S1 (centres unmarked),SCTR,"cAMP, agonist, TR-FRET",EC50,700 nM
